Experimental data: ChEMBL document CHEMBL3286131, “Design, synthesis and systematic evaluation of cytotoxic 3-heteroarylisoquinolinamines as topoisomerases inhibitors” (Eur J Med Chem, 2014)
“And” between values parts separate entries of the source, which are not always exact repeats. Identical values can stand only once.

Experiments:
[1] = target: T1, DNA topoisomerase 1 (Homo sapiens) (UniProt P11387); assay: Inhibition of recombinant human DNA topoisomerase-1-mediated relaxation of supercoiled DNA pBR322 at 20 uM after 7 hrs using ethidium bromide staining by agarose gel electrophoresis analysis
T1 sequence (whole entry): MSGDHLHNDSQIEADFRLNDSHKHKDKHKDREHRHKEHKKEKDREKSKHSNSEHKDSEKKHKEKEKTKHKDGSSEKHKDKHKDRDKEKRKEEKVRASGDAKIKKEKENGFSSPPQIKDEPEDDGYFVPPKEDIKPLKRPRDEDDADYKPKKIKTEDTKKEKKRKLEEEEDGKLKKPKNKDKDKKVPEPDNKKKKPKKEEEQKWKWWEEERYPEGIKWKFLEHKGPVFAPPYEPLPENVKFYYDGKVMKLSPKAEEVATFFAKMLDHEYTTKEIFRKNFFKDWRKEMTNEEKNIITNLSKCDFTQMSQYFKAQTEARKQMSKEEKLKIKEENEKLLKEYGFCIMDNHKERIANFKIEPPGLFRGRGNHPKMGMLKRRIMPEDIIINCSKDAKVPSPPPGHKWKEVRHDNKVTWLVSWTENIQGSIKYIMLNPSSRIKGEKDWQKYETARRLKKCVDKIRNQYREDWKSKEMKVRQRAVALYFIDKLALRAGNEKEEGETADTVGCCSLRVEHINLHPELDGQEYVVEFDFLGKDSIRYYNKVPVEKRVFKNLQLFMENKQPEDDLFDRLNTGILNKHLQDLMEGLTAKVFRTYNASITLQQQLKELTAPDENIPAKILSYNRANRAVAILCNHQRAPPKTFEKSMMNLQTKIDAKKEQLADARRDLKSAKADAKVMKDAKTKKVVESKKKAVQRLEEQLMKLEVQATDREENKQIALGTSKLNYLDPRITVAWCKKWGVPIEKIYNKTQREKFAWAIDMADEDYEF
In short: (§1)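 pBR322 (100 ng) incubated with recombinant human topo I (0.4 units) ± compound for 30 min at 37 °C. Buffer: 10 mM Tris-HCl pH 7.9, 150 mM NaCl, 0.1% BSA, 1 mM spermidine, 5% glycerol. Quenched with sarcosyl stop solution. 1% agarose gel run at 15 V for 7 h in TAE, ethidium bromide stain, supercoiled DNA quantified under UV.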

[2] = target: DNA topoisomerase 2-alpha (Homo sapiens) (UniProt P11388); assay: Inhibition of human DNA topoisomerase-2a-mediated relaxation of supercoiled DNA pBR322 at 20 uM after 4 hrs using ethidium bromide staining by agarose gel electrophoresis analysis
Sequence of DNA topoisomerase 2-alpha (Homo sapiens) (P11388 whole entry): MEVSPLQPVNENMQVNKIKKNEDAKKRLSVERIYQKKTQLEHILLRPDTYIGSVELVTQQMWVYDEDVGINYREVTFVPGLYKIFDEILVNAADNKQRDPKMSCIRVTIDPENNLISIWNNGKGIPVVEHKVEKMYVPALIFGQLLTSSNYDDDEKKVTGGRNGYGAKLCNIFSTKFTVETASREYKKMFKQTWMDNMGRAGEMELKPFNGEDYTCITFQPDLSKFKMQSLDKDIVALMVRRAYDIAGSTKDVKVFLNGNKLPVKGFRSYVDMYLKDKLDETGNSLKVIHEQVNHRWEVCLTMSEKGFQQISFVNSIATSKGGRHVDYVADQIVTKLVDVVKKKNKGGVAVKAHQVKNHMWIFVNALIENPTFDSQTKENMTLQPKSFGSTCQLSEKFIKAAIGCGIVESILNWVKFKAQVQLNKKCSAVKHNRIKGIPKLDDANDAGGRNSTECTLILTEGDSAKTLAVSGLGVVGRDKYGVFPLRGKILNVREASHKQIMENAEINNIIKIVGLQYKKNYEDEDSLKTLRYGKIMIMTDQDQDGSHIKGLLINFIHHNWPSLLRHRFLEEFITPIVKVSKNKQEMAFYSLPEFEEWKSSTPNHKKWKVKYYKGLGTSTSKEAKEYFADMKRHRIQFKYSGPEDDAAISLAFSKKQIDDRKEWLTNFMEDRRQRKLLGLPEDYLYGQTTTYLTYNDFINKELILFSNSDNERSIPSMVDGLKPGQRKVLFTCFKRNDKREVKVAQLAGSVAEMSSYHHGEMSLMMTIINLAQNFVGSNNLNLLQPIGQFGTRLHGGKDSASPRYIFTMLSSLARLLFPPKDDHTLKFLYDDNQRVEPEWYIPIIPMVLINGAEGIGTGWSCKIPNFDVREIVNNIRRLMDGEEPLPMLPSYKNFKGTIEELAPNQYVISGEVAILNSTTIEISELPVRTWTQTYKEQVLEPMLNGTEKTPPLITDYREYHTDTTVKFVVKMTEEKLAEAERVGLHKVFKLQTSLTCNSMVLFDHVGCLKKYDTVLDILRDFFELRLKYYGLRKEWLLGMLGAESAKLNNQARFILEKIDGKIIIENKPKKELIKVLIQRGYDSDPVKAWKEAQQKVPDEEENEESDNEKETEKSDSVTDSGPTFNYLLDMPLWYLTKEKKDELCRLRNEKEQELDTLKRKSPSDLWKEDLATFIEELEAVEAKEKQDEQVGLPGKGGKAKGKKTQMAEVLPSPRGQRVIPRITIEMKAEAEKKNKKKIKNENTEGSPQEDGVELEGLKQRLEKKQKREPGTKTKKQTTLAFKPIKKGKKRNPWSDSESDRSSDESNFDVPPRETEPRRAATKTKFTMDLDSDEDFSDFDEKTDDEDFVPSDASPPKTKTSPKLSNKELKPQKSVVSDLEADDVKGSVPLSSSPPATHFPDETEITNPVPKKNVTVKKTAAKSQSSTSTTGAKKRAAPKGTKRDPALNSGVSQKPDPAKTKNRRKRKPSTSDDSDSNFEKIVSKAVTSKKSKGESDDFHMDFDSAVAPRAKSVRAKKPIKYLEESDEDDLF
In short: (§2)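 Supercoiled pBR322 (200 ng) incubated with human topo IIα (1 unit) ± compound for 30 min at 30 °C. Buffer: 10 mM Tris-HCl pH 7.9, 50 mM NaCl, 50 mM KCl, 5 mM MgCl2, 1 mM EDTA, 1 mM ATP, BSA. Stopped with EDTA. 1% agarose gel run at 25 V for 4 h in TAE, ethidium bromide stain, supercoiled DNA quantified by UV imaging.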

[3] = target: DNA topoisomerase 2-alpha (Homo sapiens) (UniProt P11388); assay: Inhibition of human DNA topoisomerase-2a-mediated relaxation of supercoiled DNA pBR322 at 100 uM after 4 hrs using ethidium bromide staining by agarose gel electrophoresis analysis; in short: as §2
[4] = target: T1, DNA topoisomerase 1 (Homo sapiens); assay: Inhibition of recombinant human DNA topoisomerase-1-mediated relaxation of supercoiled DNA pBR322 at 100 uM after 7 hrs using ethidium bromide staining by agarose gel electrophoresis analysis; in short: as §1
HeLa [5] = assay: Cell cycle arrest in human HeLa cells assessed as accumulation at G2/M phase phase after 24 hrs using […] by flow cytometry analysis relative to control; assay type: functional, cell-based
In short: (§3)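 HeLa cells exposed to graded compound concentrations for 24 h, harvested by centrifugation, PBS-washed twice, fixed overnight on ice in 70% ethanol. Stained with 10 μg/mL propidium iodide plus 0.5 mg/mL RNase and 0.1% Triton X-100 in PBS, 30 min at 37 °C in the dark. Flow cytometry gates: sub-G0/G1, G0/G1, S, G2/M.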

HeLa [6] = assay: Cell cycle arrest in human HeLa cells assessed as accumulation at sub-G0/G1 phase after 24 hrs using […] by flow cytometry analysis relative to control; assay type: functional, cell-based; in short: as §3
[7] = Cytotoxicity against human MCF10A cells after 2 days; assay type: cell-based, MCF-10A; conditions: Homo sapiens, MCF-10A, 48 h
In short: (§4)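 Cells seeded at 2-4 × 10^4 per well in medium with 10% FBS and incubated overnight at 37 °C, 5% CO2. Graded compound concentrations added on day 2. CCK-8 reagent added on day 4 for a further 4 h, absorbance read at 450 nm. IC50 from a four-parameter logistic fit; mean ± S.D. of three experiments run in triplicate.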

T47D = assay: Cytotoxicity against human T47D cells after 2 days; assay type: functional, cell-based; conditions: Homo sapiens, T47D, 48 h; in short: as §4
DU-145 = assay: Cytotoxicity against human DU145 cells after 2 days; assay type: functional, cell-based; conditions: Homo sapiens, DU-145, 48 h; in short: as §4
[8] = Cytotoxicity against human HCT15 cells after 2 days; assay type: functional, cell-based, HCT-15; conditions: Homo sapiens, HCT-15, 48 h; in short: as §4

Row | SMILES | inhibition [1] | inhibition [2] | inhibition [3] | inhibition [4] | Activity (HeLa [5]) | Activity (HeLa [6]) | IC50 [7] [µM] | IC50 (T47D) [µM] | IC50 (DU-145) [µM] | IC50 [8] [µM]
1 | c1csc(-c2cc3ccccc3c(N3CCNCC3)n2)c1 | 0.6% and 4.8% | 0% |  |  |  |  |  |  |  | 
2 | Nc1nc(-c2cccs2)cc2ccccc12 |  | 0% | 14.6% and 22.5% | 0% | Dose-dependent effect | Dose-dependent effect |  |  |  | 
3 | c1csc(-c2cc3ccccc3c(N3CCCCC3)n2)c1 |  | 0.5% and 1.8% | 42.9% and 48.1% | 0% |  |  |  |  |  | 
4 | Cc1ccc2c(NCc3ccccc3)nc(-c3cccs3)cc2c1 |  | 1.1% | 68.9% | 0% |  |  | > 50 | 6.57 | > 50 | 8.62
5 | Cc1ccc2c(N3CCNCC3)nc(-c3cccs3)cc2c1 | 0% | 0% |  | 59% and 59.6% |  |  |  |  |  | 
6 | Cc1ccc2c(N3CCCCC3)nc(-c3cccs3)cc2c1 | 0% | 1.1% |  |  |  |  |  |  |  | 
